Measurements of several laboratories.
Compare with care: the assays were run in different laboratories.
Organism: Candida albicans
Observed: microbial growth
Technique: broth dilution

| SMILES | test system | setting | MIC |
| --- | --- | --- | --- |
| C/C(=N\C1CCCCC1/N=C(\C)c1c(O)c2ccccc2oc1=O)c1c(O)c2ccccc2oc1=O (stereo not shown) | – | 48 h | 31.2 µg/mL |
| N#CC(C#N)=C1SC(C(=O)c2ccc(Nc3cnccn3)cc2)=NN1c1ccc([N+](=O)[O-])cc1 | ATCC10231 | – | 12.5 µg/mL |
| C/C(=N\NC(=O)/N=C(\C)c1c(O)c2ccccc2oc1=O)c1c(O)c2ccccc2oc1=O | – | 48 h | 31.2 µg/mL |
| C=CC(=O)ON=C1C=CC(=C(C#N)c2ccccc2)C=C1 | ATCC10231 | 48 h | 2 µg/mL |
| Nc1nn2c(-c3ccco3)cc(-c3ccc(OCc4ccccc4)cc3)nc2c1N=Nc1ccc(F)cc1 | ATCC10231 | – | 125 µg/mL |
| C/C(=N\N=C(/C)c1c(O)c2ccccc2oc1=O)c1c(O)c2ccccc2oc1=O | – | 48 h | 125 µg/mL |
| COc1ccc(-n2nc(C(=O)c3ccc(Nc4cnccn4)cc3)sc2=N)cc1 | ATCC10231 | – | 50 µg/mL |
| C[C@@H]1[C@H](O)[C@@H](C)/C=C/C=C/C=C/C=C/C=C/C=C/C=C/[C@H](O[C@@H]2O[C@H](C)[C@@H](O)[C@H](N)[C@@H]2O)C[C@@H]2O[C@](O)(C[C@@H](O)C[C@@H](O)[C@H](O)CC[C@@H](O)C[C@@H](O)CC(=O)O[C@H]1C)C[C@H](O)[C@H]2C(=O)O | SP3903 | 48 h | < 0.25 µM |
| Cc1ccc(N=Nc2c(N)nn3c(-c4ccc(C)cc4)cc(-c4ccc(OCc5ccccc5)cc4)nc23)cc1 | ATCC10231 | – | 31.3 µg/mL |
| C[C@@H]1[C@H](O)[C@@H](C)/C=C/C=C/C=C/C=C/C=C/C=C/C=C/[C@H](O[C@@H]2O[C@H](C)[C@@H](O)[C@H](N)[C@@H]2O)C[C@@H]2O[C@](O)(C[C@@H](O)C[C@@H](O)[C@H](O)CC[C@@H](O)C[C@@H](O)CC(=O)O[C@H]1C)C[C@H](O)[C@H]2C(=O)O | ATCC90028 | 48 h | 0.5 µg/mL |
| N#CC(=C1C=CC(=NOC(=O)OCc2ccccc2)C=C1)c1ccccc1 | ATCC10231 | 48 h | 256 µg/mL |
| CC(=O)N1CCN(c2ccc(OCC3COC(Cn4ccnc4)(c4ccc(Cl)cc4Cl)O3)cc2)CC1 (stereo not shown) | ATCC10231 | – | 1.95 µg/mL |
| C#CCOC(=O)ON=C1C=CC(=C(C#N)c2ccccc2)C=C1 | ATCC10231 | 48 h | 4 µg/mL |
| CC(=O)C1=NN(c2ccccc2)C(=C(C#N)C(=O)c2ccc(Nc3cnccn3)cc2)S1 | ATCC10231 | – | 100 µg/mL |
| CC(=O)N1CCN(c2ccc(OCC3COC(Cn4ccnc4)(c4ccc(Cl)cc4Cl)O3)cc2)CC1 (stereo not shown) | 14936 | 48 h | 2 µM |
| C/C(=N\c1nc(N)nc(/N=C(\C)c2c(O)c3ccccc3oc2=O)n1)c1c(O)c2ccccc2oc1=O | – | 48 h | 62.5 µg/mL |
| CCCCCCCCCCCC(=O)ON=C1C=CC(=C(C#N)c2ccccc2)C=C1 | ATCC10231 | 48 h | 512 µg/mL |
| COc1ccc(N=Nc2c(N)nn3c(-c4ccc(Cl)cc4Cl)cc(-c4ccc(OCc5ccccc5)cc4)nc23)cc1 | ATCC10231 | – | 62.5 µg/mL |
| N=c1sc(C(=O)c2ccc(Nc3cnccn3)cc2)nn1-c1ccc([N+](=O)[O-])cc1 | ATCC10231 | – | 12.5 µg/mL |
| OC(Cn1cncn1)(Cn1cncn1)c1ccc(F)cc1F | 1 | 24 h | 128 µg/mL |
| C/C(=N\CCNCCNCC/N=C(\C)c1c(O)c2ccccc2oc1=O)c1c(O)c2ccccc2oc1=O | – | 48 h | 15.6 µg/mL |
| OC(Cn1cncn1)(Cn1cncn1)c1ccc(F)cc1F | SP3902 | 48 h | 8 µM |
| N=c1sc(C(=O)c2ccc(Nc3cnccn3)cc2)nn1-c1ccccc1 | ATCC10231 | – | 100 µg/mL |
| CC(=O)ON=C1C=CC(=C(C#N)c2ccccc2)C=C1 | ATCC10231 | 48 h | 2 µg/mL |
| CC(C)c1ccc(/C=C2\N=C(SCC(=O)O)N(c3ccccc3)C2=O)cc1 | ATCC10 ATCC10231 | – | 21 µg/mL |
